In ChEMBL document CHEMBL2331355, “Synthesis, structure activity relationship and mode of action of 3-substitutedphenyl-1-(2,2,8,8-tetramethyl-3,4,9,10-tetrahydro-2H,8H-pyrano[2,3-f]chromen-6-yl)-propenones as novel anticancer agents in human leukaemia HL-60 cells” (Eur J Med Chem, 2013):

What was measured:
Assay type in all cases: functional
ASPC1 = test: Growth inhibition of human AsPC1 cells at 50 uM after 48 hrs by MTT assay; details: ASPC1, 48 h, read-out: GI
How it was run: (§1)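 Single-concentration MTT screen at 50 µM over 48 h in 96-well plates. Compounds giving >50% inhibition were rescreened at 30 µM. OD read at 570 nm, reference 620 nm. Result expressed as % growth inhibition versus untreated control. Mitomycin C, adriamycin or 5-fluorouracil used as positive controls. Mean ± SD of three independent experiments.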

MCF7 = test: Growth inhibition of human MCF7 cells at 50 uM after 48 hrs by MTT assay; details: MCF7, 48 h, read-out: GI; how it was run: as §1
HL-60 = test: Growth inhibition of human HL60 cells at 50 uM after 48 hrs by MTT assay; details: HL-60, 48 h, read-out: GI; how it was run: as §1
PC-3 = test: Growth inhibition of human PC3 cells at 50 uM after 48 hrs by MTT assay; details: PC-3, 48 h, read-out: GI; how it was run: as §1
MIA PaCa-2 = test: Growth inhibition of human MIAPaCa2 cells at 50 uM after 48 hrs by MTT assay; details: MIA PaCa-2, 48 h, read-out: GI; how it was run: as §1
Caco-2 = test: Growth inhibition of human Caco2 cells at 50 uM after 48 hrs by MTT assay; details: Caco-2, 48 h, read-out: GI; how it was run: as §1
MDA-MB-435 = test: Growth inhibition of human MDA-MB-435 cells at 50 uM after 48 hrs by MTT assay; details: MDA-MB-435, 48 h, read-out: GI; how it was run: as §1

Row | Structure (SMILES) | inhibition of growth at 50 µM (ASPC1) | inhibition of growth at 50 µM (MCF7) | inhibition of growth at 50 µM (HL-60) | inhibition of growth at 50 µM (PC-3) | inhibition of growth at 50 µM (MIA PaCa-2) | inhibition of growth at 50 µM (Caco-2) | inhibition of growth at 50 µM (MDA-MB-435)
1 | COc1cc(OC)c(/C=C/C(=O)c2cc3c(c4c2OC(C)(C)CC4)OC(C)(C)CC3)c(OC)c1 | 5% | 26% | 77% | 62% | 27% | 17% | 32%
2 | COc1ccc(OC)c(/C=C/C(=O)c2cc3c(c4c2OC(C)(C)CC4)OC(C)(C)CC3)c1 | 2% | 15% | 27% | 36% | 17% | 23% | 52%
3 | CC1(C)CCc2cc(C(=O)/C=C/c3ccc(Br)cc3)c3c(c2O1)CCC(C)(C)O3 | 27% | 16% | 25% | 33% | 45% | 28% | 52%
